Results reported in ChEMBL document CHEMBL1255395, “Laninamivir prodrug CS-8958, a long-acting neuraminidase inhibitor, shows superior anti-influenza virus activity after a single administration” (Antimicrob Agents Chemother, 2010).
The source made the active and inactive calls. No cut-off for these calls is given here.

What was measured:
Influenza A virus [1] = assay: Antimicrobial activity against Influenza A virus (A/Puerto Rico/8/34(H1N1)) infected in BALB/c mouse assessed as increase in mouse survival at 3.3 mg/kg, itn administered for 7 days before infection; assay type: functional, organism-based; set-up: dose 3.3 mg/kg; settings: A/Puerto Rico/8/1934(H1N1)
Influenza A virus [2] = assay: Antimicrobial activity against Influenza A virus (A/Puerto Rico/8/34(H1N1)) infected in BALB/c mouse assessed as increase in mouse survival at 7 mg/kg, itn administered for 7 days before infection; assay type: functional, organism-based; set-up: dose 7 mg/kg; settings: A/Puerto Rico/8/1934(H1N1)
Influenza A virus [3] = assay: Antimicrobial activity against Influenza A virus (A/Puerto Rico/8/34(H1N1)) infected in BALB/c mouse assessed as increase in mouse survival at 14 mg/kg, itn administered for 7 days before infection; assay type: functional, organism-based; set-up: dose 14 mg/kg; settings: A/Puerto Rico/8/1934(H1N1)
Influenza A virus [4] = assay: Antimicrobial activity against Influenza A virus (A/Puerto Rico/8/34(H1N1)) infected in BALB/c mouse assessed as increase in mouse survival at 1.6 mg/kg, itn administered for 7 days before infection; assay type: functional, organism-based; set-up: dose 1.6 mg/kg; settings: A/Puerto Rico/8/1934(H1N1)
Influenza A virus [5] = assay: Antimicrobial activity against Influenza A virus (A/Puerto Rico/8/34(H1N1)) infected in BALB/c mouse assessed as increase in mouse survival at 4.7 mg/kg, itn administered for 7 days before infection; assay type: functional, organism-based; set-up: dose 4.7 mg/kg; settings: A/Puerto Rico/8/1934(H1N1)
Influenza A virus [6] = assay: Antimicrobial activity against Influenza A virus (A/Puerto Rico/8/34(H1N1)) infected in BALB/c mouse assessed as reduction in viral titer in lung at 14 mg/kg, itn administered for 7 days before infection; assay type: functional, organism-based; set-up: dose 14 mg/kg; settings: A/Puerto Rico/8/1934(H1N1)
How it was run: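 Female BALB/c mice (5–6 wk) given one intranasal dose in saline (50 μl) 7 days before intranasal infection with A/PR/8/34, 500 PFU. Lungs (three mice per time point) excised on days 1, 2, 3 and 4 and homogenized in PBS-BSA/PS. Titer determined by MDCK plaque assay, read as log10 PFU/lungs, mean ± SD (n = 3). AUC expressed as percent of saline control.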

Influenza B virus [7] = assay: Antimicrobial activity against Influenza B virus (B/Hong Kong/05/1972) infected in BALB/c mouse assessed as increase in mouse survival at 1.1 mg/kg, itn administered for 7 days before infection; assay type: functional, organism-based; set-up: dose 1.1 mg/kg
Influenza B virus [8] = assay: Antimicrobial activity against Influenza B virus (B/Hong Kong/05/1972) infected in BALB/c mouse assessed as increase in mouse survival at 3.3 mg/kg, itn administered for 7 days before infection; assay type: functional, organism-based; set-up: dose 3.3 mg/kg
Influenza B virus [9] = assay: Antimicrobial activity against Influenza B virus (B/Hong Kong/05/1972) infected in BALB/c mouse assessed as increase in mouse survival at 9.6 mg/kg, itn administered for 7 days before infection; assay type: functional, organism-based; set-up: dose 9.6 mg/kg
Influenza B virus [10] = assay: Antimicrobial activity against Influenza B virus (B/Malaysia/2506/2004) infected itn dosed Mustela putorius furo assessed as nasal viral titer treated after 4 hrs post infection measured after 1 day; assay type: functional, organism-based
How it was run: (§1)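 Ferrets (600–800 g), seronegative by hemagglutination inhibition, anaesthetized with ketamine/xylazine and infected with B/Malaysia/2506/2004, 1,000 PFU/100 μl. From 4 hpi they received either a single intranasal dose (saline, 0.05 or 0.5 μmol/kg) or 25 mg/kg oral twice daily. Nasal wash titers measured by MDCK plaque assay on days 1, 2 and 3, log10 PFU/ml (n = 5). Undetectable samples entered at the lower limit of detection.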

Influenza B virus [11] = assay: Antimicrobial activity against Influenza B virus (B/Malaysia/2506/2004) infected itn dosed Mustela putorius furo assessed as nasal viral titer treated after 4 hrs post infection measured after 2 days; assay type: functional, organism-based; how it was run: as §1
Influenza B virus [12] = assay: Antimicrobial activity against Influenza B virus (B/Malaysia/2506/2004) infected itn dosed Mustela putorius furo assessed as nasal viral titer treated after 4 hrs post infection measured after 3 days; assay type: functional, organism-based; how it was run: as §1
Influenza A virus [13] = assay: Antimicrobial activity against Influenza A virus (A/Puerto Rico/8/34(H1N1)) infected in BALB/c mouse assessed as reduction in viral titer in lung at 0.17 mg/kg, itn administered 11 hrs post infection measured after 35 hrs post infection; assay type: functional, organism-based; set-up: dose 0.17 mg/kg; settings: A/Puerto Rico/8/1934(H1N1)
How it was run: (§2)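 BALB/c mice infected intranasally with A/PR/8/34 at 30 PFU. Intranasal dosing at 0.5 μmol/kg began at 11 hpi, either repeated twice daily or given once followed by twice-daily saline. Lungs (n = 3) were taken at 35, 59 and 83 hpi and homogenized. Titers were measured by MDCK plaque assay as log10 PFU/lungs. Two-way ANOVA and Dunnett test were applied.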

Influenza A virus [14] = assay: Antimicrobial activity against Influenza A virus (A/Puerto Rico/8/34(H1N1)) infected in BALB/c mouse assessed as reduction in viral titer in lung at 0.17 mg/kg, itn administered 11 hrs post infection measured after 59 hrs post infection; assay type: functional, organism-based; set-up: dose 0.17 mg/kg; settings: A/Puerto Rico/8/1934(H1N1); how it was run: as §2
Influenza A virus [15] = assay: Antimicrobial activity against Influenza A virus (A/Puerto Rico/8/34(H1N1)) infected in BALB/c mouse assessed as reduction in viral titer in lung at 0.17 mg/kg, itn administered 11 hrs post infection measured after 83 hrs post infection; assay type: functional, organism-based; set-up: dose 0.17 mg/kg; settings: A/Puerto Rico/8/1934(H1N1); how it was run: as §2
Influenza B virus [16] = assay: Antimicrobial activity against Influenza B virus (B/Hong Kong/05/1972) infected in BALB/c mouse assessed as increase in mouse survival at 1.1 mg/kg, itn administered for 7 days before infection measured at day 20; assay type: functional
Influenza A virus [17] = assay: Antimicrobial activity against Influenza A virus (A/Puerto Rico/8/34(H1N1)) infected in BALB/c mouse assessed as increase in mouse survival at 1.7 mg/kg, itn administered for 7 days before infection; assay type: functional, organism-based; set-up: dose 1.7 mg/kg; settings: A/Puerto Rico/8/1934(H1N1)
How it was run: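 Single intranasal dose in saline (50 μl) given to anesthetized female BALB/c mice 7 days before intranasal infection with A/PR/8/34 at 500 PFU, n = 12. Survival was checked daily to day 20. Groups were compared with saline controls by Kaplan-Meier and log-rank test, with Bonferroni adjustment where needed.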

Structure (SMILES): CC(=O)N[C@H]1[C@H]([C@H](O)[C@H](O)CO)OC(C(=O)O)=C[C@@H]1NC(=N)N [ZANAMIVIR]
- Activity (Influenza A virus [1]): Active
- Activity (Influenza A virus [2]): Active
- Activity (Influenza A virus [3]): Active
- Activity (Influenza A virus [4]): Active
- Activity (Influenza A virus [5]): Active
- Activity (Influenza A virus [6]): Active
- Activity (Influenza B virus [7]): Active
- Activity (Influenza B virus [8]): Active
- Activity (Influenza B virus [9]): Active
- Activity (Influenza B virus [10]): Dose-dependent effect
- Activity (Influenza B virus [11]): Dose-dependent effect
- Activity (Influenza B virus [12]): Dose-dependent effect
- Activity (Influenza A virus [13]): Active
- Activity (Influenza A virus [14]): Active
- Activity (Influenza A virus [15]): Active
- Activity (Influenza B virus [16]): 36%
- Activity (Influenza A virus [17]): Active
